Results taken from ChEMBL document CHEMBL4765426, “Design, synthesis and in vitro anti-influenza A virus evaluation of novel quinazoline derivatives containing S-acetamide and NH-acetamide moieties at C-4” (Eur J Med Chem, 2020).
pIC50: −log10 of the molar value.

Experiments:
[1] = Selectivity index, ratio of CC50 for human HEK293T cells to IC50 for Influenza A virus A/WSN/33(H1N1) infected in HEK293T-Gluc cells; format: toxicity, cell-based; details: read-out: Ratio CC50/IC50
Influenza A virus [2] = assay: Antiviral activity against Influenza A virus A/WSN/33(H1N1) infected in HEK293T-Gluc cells pretreated for 2 hrs followed by viral infection and measured after 24 hrs by Gaussia luciferase reporter gene assay; format: functional, organism-based; details: A/WSN/1933(H1N1), HEK-293T
Procedure, shortened: (§1)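 Reporter cells were HEK293T cells stably transfected with pLenti6-Gluc, which constitutively expresses negative-strand Gaussia luciferase RNA that becomes positive-strand on IAV infection. Cells were infected with A/WSN/33 or A/PR/8/1934 (H1N1). Antiviral activity was read as Gluc signal, and IC50 values were derived. Ribavirin served as positive control.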

Influenza A virus [3] = assay: Antiviral activity against Influenza A virus A/PR/8/34 (H1N1) infected in HEK293T-Gluc cells pretreated for 2 hrs followed by viral infection and measured after 24 hrs by Gaussia luciferase reporter gene assay; format: functional, organism-based; details: A/Puerto Rico/8/1934(H1N1), HEK-293T; procedure, shortened: as §1
[4] = Cytotoxicity against human HEK293T cells assessed as reduction in cell viability after 48 hrs by CCK8 assay; format: cell-based, HEK-293T
[5] = Cytotoxicity against human A549 cells assessed as reduction in cell viability after 48 hrs by CCK8 assay; format: cell-based
Influenza A virus [6] = assay: Antiviral activity against Influenza A virus A/WSN/33(H1N1) infected in HEK293T-Gluc cells assessed as inhibition of virus infection at 10 uM pretreated for 2 hrs followed by viral infection and measured after 24 hrs by Gaussia luciferase reporter gene assay; format: functional; details: A/WSN/1933(H1N1), HEK-293T, time 26 hrs
Procedure, shortened: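 A single-concentration screen at 10 μM was run against A/WSN/33 (H1N1) in HEK293T-Gluc reporter cells. These cells carry a stably transfected pLenti6-Gluc construct expressing negative-strand Gaussia luciferase RNA that is converted to positive strand upon infection. Inhibition ratio of infection was read from Gluc activity.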

SMILES	selectivity ratio [1]	pIC50 (Influenza A virus [2])	pIC50 (Influenza A virus [3])	CC50 at 48 h [4] [µM]	CC50 at 48 h [5] [µM]	inhibition at 10 µM (Influenza A virus [6]) [%]
CCN(CC)c1nc(NCC(=O)NCc2ccccc2)c2ccccc2n1	> 20	5.30	5.24	> 100	> 100	
O=C(CNc1nc(N2CCOCC2)nc2ccccc12)NCc1ccccc1	> 26.1	5.42	5.22	> 100	> 100	
CN1CCN(c2nc(NCC(=O)NCc3ccccc3)c3ccccc3n2)CC1	> 8.72	4.94		> 100		
CCN(CC)c1nc(SCC(=O)NCc2ccccc2)c2ccccc2n1	> 5.22	4.72		> 100		
O=C(CNc1nc(N2CCCC2)nc2ccccc12)Nc1ccccc1	12.4	5.73	5.83	23.3	19	95.8
O=C(CNc1nc(N2CCc3ccccc3C2)nc2ccccc12)Nc1ccccc1	9.44	5.41	6.39	36.6	10.7	98.2
CCOc1ccc(NC(=O)CSc2c[nH]c3ccc(Br)cc23)cc1	10.5	5.38	6.48	44	71.4	90.2
O=C(CSc1nc(N2CCCC2)nc2ccccc12)NC1CC1	> 2.61	4.42		> 100		
